Measurements from publication PMC3701953 (Bioorganic & medicinal chemistry letters, 2013).
Where “and” joins values, the source holds several entries; their conditions need not be identical. Equal values may be shown once. Read-outs that look alike come from different tables or passages of the source.

Assays:
HIV-1 NL4-3 [1] = conditions: read-out: anti-HIV-1 activity in cell culture EC50; MAGI cells; cited from earlier work
MAGI cells = experiment: Compound toxicity in MAGI cells by MTS dye reduction; format: cell-based
HIV-1 NL4-3 [2] = experiment: In vitro anti-HIV-1 NL4-3 antiviral assay in MAGI cells; format: cell-based; conditions: HIV-1 NL4-3, MAGI cells, mean of three determinations; for EC50: read-out: EC50 (SD), concentration for 50% inhibition of virus replication; for EC90: read-out: EC90 (SD), concentration for 90% reduction of virus replication
Summary of the method: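 MAGI cells carrying an LTR–β-galactosidase reporter were infected with HIV-1 in the presence of test compound. Infection and Tat expression drive the reporter through the HIV-1 LTR. Cells were lysed 6 days after infection, and β-galactosidase activity was read by chemiluminescence. Values are the mean of three determinations.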

CYP 3A4 = CYP 3A4 (Homo sapiens, UniProt P08684); experiment: CYP 3A4 substrate activity in pooled human liver microsomes; format: in vitro ADME; conditions: relative to control (100%)
[3] = Stability in pooled, mixed-gender human liver microsomes; format: in vitro ADME
Summary of the method: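 Test compound incubated with 0.5 mg/mL microsomal protein in 100 mM potassium phosphate (pH 7.4), with 5 mM MgCl₂, 5 mM G-6-P, 0.5 U/mL G-6-P-DH and 2 mM NADPH. Mixtures were preincubated 3 min at 37 °C, started with NADPH and run 60 min. Aliquots taken at 0, 15, 30, 45 and 60 min were quenched in ice-cold acetonitrile and centrifuged. Supernatant analysed by reversed-phase HPLC-UV at 360 nm. Mean of three determinations, S.D.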

CYP 2D6 = CYP 2D6 (Homo sapiens, UniProt P10635); experiment: CYP 2D6 substrate activity in pooled human liver microsomes; format: in vitro ADME; conditions: for Substrate Activity % ±S.D.: dextromethorphan 200 µM, relative to control (100%)
Summary of the method: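 Pooled human liver microsomes incubated with the probe substrate and a range of test compound concentrations in 100 mM potassium phosphate (pH 7.4) with 5 mM MgCl₂. Mixtures were preincubated 3 min at 37 °C, then started with NADPH (final 2 mM). Substrate and metabolite were quantified by reversed-phase HPLC-UV: CYP3A4, testosterone/6β-hydroxytestosterone at 254 nm; CYP2D6, dextromethorphan/dextrorphan at 278 nm. Mean of three determinations, S.D.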

Chain of CYP 2D6 (P10635 whole entry): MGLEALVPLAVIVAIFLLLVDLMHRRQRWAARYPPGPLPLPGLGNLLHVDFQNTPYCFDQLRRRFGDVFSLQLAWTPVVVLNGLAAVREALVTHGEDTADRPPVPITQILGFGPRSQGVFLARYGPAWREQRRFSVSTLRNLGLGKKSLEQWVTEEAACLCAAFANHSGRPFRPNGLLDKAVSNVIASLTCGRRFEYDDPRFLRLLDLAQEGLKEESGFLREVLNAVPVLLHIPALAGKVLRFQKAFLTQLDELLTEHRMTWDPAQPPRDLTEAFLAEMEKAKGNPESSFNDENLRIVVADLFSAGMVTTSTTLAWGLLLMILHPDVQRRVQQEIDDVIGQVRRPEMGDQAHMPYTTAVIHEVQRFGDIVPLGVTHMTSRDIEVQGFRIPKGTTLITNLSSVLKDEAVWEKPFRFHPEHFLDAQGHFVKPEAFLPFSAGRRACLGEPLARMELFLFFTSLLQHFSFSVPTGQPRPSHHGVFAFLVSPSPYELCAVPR
Chain of CYP 3A4 (P08684 whole entry): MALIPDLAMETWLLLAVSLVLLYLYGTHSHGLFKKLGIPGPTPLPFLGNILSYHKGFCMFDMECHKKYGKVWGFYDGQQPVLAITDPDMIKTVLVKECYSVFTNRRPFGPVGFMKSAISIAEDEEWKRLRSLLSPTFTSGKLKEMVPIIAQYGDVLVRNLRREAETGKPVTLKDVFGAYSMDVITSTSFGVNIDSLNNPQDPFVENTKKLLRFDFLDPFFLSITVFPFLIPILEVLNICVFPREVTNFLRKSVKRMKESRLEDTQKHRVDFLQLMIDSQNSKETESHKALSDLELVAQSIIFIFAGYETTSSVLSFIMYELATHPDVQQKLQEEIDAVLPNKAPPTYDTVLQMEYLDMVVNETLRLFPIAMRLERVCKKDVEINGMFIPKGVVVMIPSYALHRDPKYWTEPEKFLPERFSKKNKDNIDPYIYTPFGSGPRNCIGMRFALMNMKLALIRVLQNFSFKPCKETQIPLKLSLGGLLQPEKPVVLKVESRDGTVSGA

Molecule | EC50 (HIV-1 NL4-3 [1]) [nM] | CC50 (MAGI cells) [nM] | EC50 (HIV-1 NL4-3 [2]) | EC90 (HIV-1 NL4-3 [2]) [nM] | Substrate Activity % ±S.D. (CYP 3A4; testosterone 100 µM, compound 3 at 12.5 µM) [%] | Substrate Activity % ±S.D. (CYP 3A4; testosterone 100 µM, compound 3 at 25 µM) [%] | Substrate Activity % ±S.D. (CYP 3A4; testosterone 100 µM, compound 3 at 50 µM) [%] | Substrate Activity % ±S.D. (CYP 3A4; triazolam 200 µM, compound 3 at 12.5 µM) [%] | Substrate Activity % ±S.D. (CYP 3A4; triazolam 200 µM, compound 3 at 25 µM) [%] | Substrate Activity % ±S.D. (CYP 3A4; triazolam 200 µM, compound 3 at 50 µM) [%] | stability in pooled human liver microsomes (result in words) [3] | CC50 (MAGI cells; read-out: CC50, concentration to reduce cell viability by 50%, MAGI cells, MTS dye reduction) [nM] | Substrate Activity % ±S.D. (CYP 2D6; compound 3 at 12.5 µM) [%] | Substrate Activity % ±S.D. (CYP 2D6; compound 3 at 25 µM) [%] | Substrate Activity % ±S.D. (CYP 2D6; compound 3 at 50 µM) [%] | inhibition or activation of CYP 2D6 (result in words) (CYP 2D6; pooled human liver microsomes, dextromethorphan as substrate)
O=C(O)C(=O)C=C(O)c1cc(Cc2ccc(F)cc2F)cn(Cc2ccccc2F)c1=O [compound 1, 4-(5-(2,4-difluorobenzyl)-1-(2-fluorobenzyl)-2-oxo-1,2-dihydropyridin-3-yl)-4-hydroxy-2-oxobut-3-enoic acid] | 500 |  |  |  |  |  |  |  |  |  |  |  |  |  |  | 
(1R,2R)-4-(5-(2,4-difluorobenzyl)-1-(2-fluorobenzyl)-2-oxo-1,2-dihydropyridin-3-yl)-4-hydroxy-N-(2-hydroxycyclopentyl)but-3-enamide [compound 4] |  | 137000 | 42.2 nM | 871 |  |  |  |  |  |  |  |  |  |  |  | 
(1S,2S)-4-(5-(2,4-difluorobenzyl)-1-(2-fluorobenzyl)-2-oxo-1,2-dihydropyridin-3-yl)-4-hydroxy-N-(2-hydroxycyclopentyl)but-3-enamide [compound 3] |  |  | 25 nM and 25.1 nM | 415 | 109 ±13 | 97 ±18 | 112 ±15 | 124 ±23 | 98 ±7 | 100 ±8 | relatively stable | 40400 | 86 ±7 | 87 ±17 | 87 ±13 | neither a significant inhibitor nor an activator
